Measured values from ChEMBL document CHEMBL1145953 (J Med Chem, 2003).

Experiments:
Adenosine receptor A1 = target: T1, Adenosine receptor A1 (Homo sapiens, UniProt P30542); experiment: Binding affinity using [125I]ABA against human Adenosine A1 receptor
T1 sequence (P30542 whole entry): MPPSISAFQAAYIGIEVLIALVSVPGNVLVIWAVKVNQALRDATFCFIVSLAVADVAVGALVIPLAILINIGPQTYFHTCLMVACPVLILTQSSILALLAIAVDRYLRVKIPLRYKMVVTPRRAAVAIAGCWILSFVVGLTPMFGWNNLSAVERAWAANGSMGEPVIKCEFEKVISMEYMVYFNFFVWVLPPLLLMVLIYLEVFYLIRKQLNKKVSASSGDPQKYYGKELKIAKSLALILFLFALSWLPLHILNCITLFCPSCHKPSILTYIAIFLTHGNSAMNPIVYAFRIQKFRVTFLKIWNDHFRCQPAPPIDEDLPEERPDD

Adenosine receptor A3 [1] = target: T2, Adenosine receptor A3 (Homo sapiens, UniProt P0DMS8); experiment: Binding affinity using [125I]ABA against human Adenosine A3 receptor
T2 sequence (P0DMS8 whole entry): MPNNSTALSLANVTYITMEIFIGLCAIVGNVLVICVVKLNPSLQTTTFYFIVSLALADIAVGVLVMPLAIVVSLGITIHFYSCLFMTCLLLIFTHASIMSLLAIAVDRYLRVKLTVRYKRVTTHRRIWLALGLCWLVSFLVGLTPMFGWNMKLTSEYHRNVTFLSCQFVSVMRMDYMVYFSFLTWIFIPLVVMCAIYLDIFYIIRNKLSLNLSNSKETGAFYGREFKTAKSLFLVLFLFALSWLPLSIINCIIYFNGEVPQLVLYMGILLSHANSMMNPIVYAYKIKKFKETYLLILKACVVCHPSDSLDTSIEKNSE

[2] = target: Adenosine receptors; A1 & A3 (Homo sapiens) (UniProt P30542+P0DMS8); experiment: Ratio of binding affinity for human adenosine A1 and A3 receptors; assay type: protein assay
Adenosine receptor A3 [3] = target: T2, Adenosine receptor A3; experiment: Inhibition of isoproterenol-stimulated cAMP accumulation in HEK 293 cells expressing human Adenosine A3 receptor; assay type: functional, cell-based, HEK293
Method in brief: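 Functional assay in HEK 293 cells with recombinant human A3 receptors. Cells are stimulated with isoproterenol, and the drop in cAMP accumulation is measured over a concentration–response range. EC50 comes from the curve. Mean and SEM of three experiments, each run in duplicate.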

[4] = Tested for pKa value of compound; assay type: physicochemical

SMILES: CNC(=O)[C@H]1O[C@@H](n2cnc3c(NCc4cccc(I)c4)ncnc32)[C@H](O)[C@@H]1N
- Ki (Adenosine receptor A1): 4.6 µM
- Ki (Adenosine receptor A3 [1]): 0.072 µM
- Ratio [2]: 64

SMILES: CNC(=O)[C@H]1O[C@@H](n2cnc3c(NC)ncnc32)[C@H](O)[C@@H]1N
- Ki (Adenosine receptor A3 [1]): 0.12 µM
- Ratio [2]: 194

SMILES: CNC(=O)[C@H]1O[C@@H](n2cnc3c(NC)ncnc32)[C@H](O)[C@@H]1O
- Ki (Adenosine receptor A1): 0.065 µM
- Ki (Adenosine receptor A3 [1]): 0.0048 µM
- Ratio [2]: 13

SMILES: CNC(=O)[C@H]1O[C@@H](n2cnc3c(NCc4cc(Cl)ccc4OCc4cc(C)no4)ncnc32)[C@H](O)[C@@H]1O
- Ki (Adenosine receptor A1): 0.068 µM
- Ki (Adenosine receptor A3 [1]): 0.0016 µM
- Ratio [2]: 42

SMILES: CNC(=O)[C@H]1O[C@@H](n2cnc3c(NCc4cc(Cl)ccc4OCc4cc(C)no4)ncnc32)[C@H](O)[C@@H]1N
- Ki (Adenosine receptor A1): 7.3 µM
- Ki (Adenosine receptor A3 [1]): 0.0058 µM
- EC50 (Adenosine receptor A3 [3]): 0.0034 µM
- pKa [4]: 6.25
